From ChEMBL document CHEMBL3580553, “Potent and Nontoxic Chemosensitizer of P-Glycoprotein-Mediated Multidrug Resistance in Cancer: Synthesis and Evaluation of Methylated Epigallocatechin, Gallocatechin, and Dihydromyricetin Derivatives” (J Med Chem, 2015)
Active and inactive are the calls of the source. The calls are words filed in the database; no cut-off is given here.

Tests used:
[1] = Cytotoxicity against human LCC-6 cells after 3 days by MTS assay; type: functional, cell-based; settings: LCC-6, 72 h
[2] = Cytotoxicity against human MDA435/LCC6MDR cells after 3 days by MTS assay; type: functional, cell-based; settings: 72 h
L929 = assay: Cytotoxicity against mouse L929 cells after 3 days by MTS assay; type: cell-based; settings: L929, 72 h
[3] = molecular target: T1, ATP-dependent translocase ABCB1 (Homo sapiens, UniProt P08183); assay: Modulation of P-gp (unknown origin) transfected in human MDA435/LCC6MDR cells assessed as reversible of paclitaxel resistance measured as IC50 for paclitaxel at 1 uM after 5 days by CellTiter 96 Aqueous assay relative to PTX alone treated cell; type: cell-based; settings: 120 h
T1 sequence (P08183 whole entry): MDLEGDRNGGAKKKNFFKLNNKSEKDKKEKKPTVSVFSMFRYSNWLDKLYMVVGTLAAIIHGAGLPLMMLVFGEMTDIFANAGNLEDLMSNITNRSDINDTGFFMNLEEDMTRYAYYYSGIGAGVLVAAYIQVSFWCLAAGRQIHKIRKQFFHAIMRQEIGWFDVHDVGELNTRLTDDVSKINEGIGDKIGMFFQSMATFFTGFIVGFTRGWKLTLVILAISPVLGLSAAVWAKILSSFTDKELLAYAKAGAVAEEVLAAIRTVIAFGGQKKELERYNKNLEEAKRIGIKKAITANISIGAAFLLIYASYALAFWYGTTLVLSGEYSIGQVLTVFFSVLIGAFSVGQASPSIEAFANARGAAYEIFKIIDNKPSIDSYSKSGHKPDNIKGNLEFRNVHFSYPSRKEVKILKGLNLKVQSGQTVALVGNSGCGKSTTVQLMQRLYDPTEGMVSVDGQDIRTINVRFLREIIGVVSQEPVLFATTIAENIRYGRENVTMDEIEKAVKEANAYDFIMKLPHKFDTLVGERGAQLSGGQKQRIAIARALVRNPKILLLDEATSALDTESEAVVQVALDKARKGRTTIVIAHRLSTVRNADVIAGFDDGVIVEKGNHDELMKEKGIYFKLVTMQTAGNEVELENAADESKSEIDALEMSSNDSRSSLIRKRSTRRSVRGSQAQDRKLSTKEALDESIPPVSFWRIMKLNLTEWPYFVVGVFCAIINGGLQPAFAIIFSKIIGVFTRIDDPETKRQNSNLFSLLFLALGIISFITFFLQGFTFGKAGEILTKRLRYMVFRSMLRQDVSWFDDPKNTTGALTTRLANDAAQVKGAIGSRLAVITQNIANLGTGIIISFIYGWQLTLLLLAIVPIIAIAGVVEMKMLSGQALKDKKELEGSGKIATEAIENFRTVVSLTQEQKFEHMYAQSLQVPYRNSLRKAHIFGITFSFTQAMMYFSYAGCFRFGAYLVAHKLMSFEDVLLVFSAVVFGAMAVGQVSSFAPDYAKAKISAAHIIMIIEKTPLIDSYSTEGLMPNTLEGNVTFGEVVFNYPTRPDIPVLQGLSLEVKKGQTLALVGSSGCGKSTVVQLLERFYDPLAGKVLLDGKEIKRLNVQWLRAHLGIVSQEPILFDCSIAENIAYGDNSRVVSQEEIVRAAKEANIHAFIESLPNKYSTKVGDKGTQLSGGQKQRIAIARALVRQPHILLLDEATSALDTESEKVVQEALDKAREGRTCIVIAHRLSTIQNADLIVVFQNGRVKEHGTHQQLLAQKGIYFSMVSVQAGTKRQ

[4] = Selectivity index, ratio of IC50 for mouse […] cells to EC50 for modulation of P-gp (unknown origin) transfected in human MDA435/LCC6MDR cells assessed as reversing paclitaxel resistance; set-up: species or system L929
[5] = molecular target: Multidrug resistance-associated protein 1 (Homo sapiens, UniProt P33527); assay: Modulation of MRP1 (unknown origin) transfected in human 2008/MRP1 cells assessed as potentiation of doxorubicin-induced cytotoxicity measured as doxorubicin IC50 at 1 uM after 5 days by MTS assay relative to doxorubicin alone treated cell; type: cell-based; settings: 2008/mrp1, 120 h
Sequence of Multidrug resistance-associated protein 1 (P33527 whole entry): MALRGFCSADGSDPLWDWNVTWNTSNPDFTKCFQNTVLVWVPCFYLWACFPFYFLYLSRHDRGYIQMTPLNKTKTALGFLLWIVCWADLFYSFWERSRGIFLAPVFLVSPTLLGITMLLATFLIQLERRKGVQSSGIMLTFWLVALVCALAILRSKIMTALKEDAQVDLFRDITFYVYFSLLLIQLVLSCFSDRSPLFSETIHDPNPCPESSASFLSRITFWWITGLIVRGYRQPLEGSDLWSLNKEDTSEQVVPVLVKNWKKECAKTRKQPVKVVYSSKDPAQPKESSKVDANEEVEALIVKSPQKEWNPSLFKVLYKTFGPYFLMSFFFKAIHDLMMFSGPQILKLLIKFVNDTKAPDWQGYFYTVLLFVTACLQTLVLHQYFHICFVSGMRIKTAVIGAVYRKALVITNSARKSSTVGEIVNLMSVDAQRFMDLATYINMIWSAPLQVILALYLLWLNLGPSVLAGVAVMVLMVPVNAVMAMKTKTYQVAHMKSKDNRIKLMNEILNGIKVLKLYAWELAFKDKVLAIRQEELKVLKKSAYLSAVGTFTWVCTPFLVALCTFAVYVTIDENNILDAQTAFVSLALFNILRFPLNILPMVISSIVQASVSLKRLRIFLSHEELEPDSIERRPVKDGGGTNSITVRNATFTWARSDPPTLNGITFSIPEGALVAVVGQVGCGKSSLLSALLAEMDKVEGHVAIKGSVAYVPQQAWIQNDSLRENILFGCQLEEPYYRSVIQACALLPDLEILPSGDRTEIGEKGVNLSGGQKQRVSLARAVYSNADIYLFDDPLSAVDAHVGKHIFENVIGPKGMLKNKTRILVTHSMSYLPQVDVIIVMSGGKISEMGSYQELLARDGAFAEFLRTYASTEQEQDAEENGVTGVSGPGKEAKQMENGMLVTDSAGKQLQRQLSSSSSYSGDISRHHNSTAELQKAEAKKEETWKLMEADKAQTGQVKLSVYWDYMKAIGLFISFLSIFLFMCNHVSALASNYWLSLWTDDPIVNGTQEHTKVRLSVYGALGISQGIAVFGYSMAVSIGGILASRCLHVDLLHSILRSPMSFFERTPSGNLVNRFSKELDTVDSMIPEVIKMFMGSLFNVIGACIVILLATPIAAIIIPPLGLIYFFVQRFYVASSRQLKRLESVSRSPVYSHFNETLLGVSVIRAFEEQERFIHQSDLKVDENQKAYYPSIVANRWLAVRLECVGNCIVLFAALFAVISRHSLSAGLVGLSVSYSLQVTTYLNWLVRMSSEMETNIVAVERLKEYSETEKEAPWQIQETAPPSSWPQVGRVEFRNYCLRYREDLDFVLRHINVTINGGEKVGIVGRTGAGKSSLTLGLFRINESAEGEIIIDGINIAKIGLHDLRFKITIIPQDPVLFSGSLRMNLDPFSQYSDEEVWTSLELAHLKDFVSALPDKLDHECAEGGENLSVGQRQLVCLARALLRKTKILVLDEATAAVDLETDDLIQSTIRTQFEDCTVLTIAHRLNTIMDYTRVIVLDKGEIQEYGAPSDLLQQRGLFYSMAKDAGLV
How it was run: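 After 5 days at 37 °C, viability was read by MTS. Doxorubicin IC50 came from nonlinear regression, and RF = IC50 without/with modulator. Parental 2008/P cells served as reference. N = 2−4, triplicates, mean ± SEM.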

[6] = molecular target: T2, Broad substrate specificity ATP-binding cassette transporter ABCG2 (Homo sapiens, UniProt Q9UNQ0); assay: Modulation of BCRP (unknown origin) transfected in human HEK293/R2 cells assessed as potentiation of topotecan-induced cytotoxicity measured as topotecan IC50 at 1 uM after 5 days by MTS assay relative to topotecan alone treated cell; type: cell-based; settings: hek293/r2, 120 h
T2 sequence (Q9UNQ0 whole entry): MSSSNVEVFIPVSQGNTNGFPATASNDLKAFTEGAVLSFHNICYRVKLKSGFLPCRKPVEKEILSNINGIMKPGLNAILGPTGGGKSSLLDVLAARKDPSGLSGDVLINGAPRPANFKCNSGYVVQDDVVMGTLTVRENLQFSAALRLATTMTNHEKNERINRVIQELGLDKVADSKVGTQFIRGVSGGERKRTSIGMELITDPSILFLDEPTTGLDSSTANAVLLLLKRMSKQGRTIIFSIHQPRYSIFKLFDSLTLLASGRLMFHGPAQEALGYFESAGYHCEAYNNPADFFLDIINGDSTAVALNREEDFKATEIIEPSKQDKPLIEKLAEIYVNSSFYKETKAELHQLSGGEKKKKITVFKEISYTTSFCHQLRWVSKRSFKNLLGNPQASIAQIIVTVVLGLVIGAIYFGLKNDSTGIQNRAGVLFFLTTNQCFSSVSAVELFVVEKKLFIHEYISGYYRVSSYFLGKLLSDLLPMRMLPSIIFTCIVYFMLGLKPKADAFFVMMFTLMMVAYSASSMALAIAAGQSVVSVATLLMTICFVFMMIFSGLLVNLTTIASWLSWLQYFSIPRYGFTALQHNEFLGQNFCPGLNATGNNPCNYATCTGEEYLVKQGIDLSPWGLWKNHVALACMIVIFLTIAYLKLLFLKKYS
How it was run: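 Incubated 5 days at 37 °C; viability by MTS. Topotecan IC50 came from nonlinear regression, and RF = IC50 without/with modulator. Empty-vector HEK293/pcDNA3.1 served as reference. N = 2−4, triplicates, mean ± SEM.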

[7] = molecular target: T1, ATP-dependent translocase ABCB1; assay: Modulation of P-gp (unknown origin) transfected in human MDA435/LCC6MDR cells assessed as induction of intracellular doxorubicin accumulation at 2 uM after 150 mins by spectrofluorometric analysis relative to control; type: cell-based; settings: 2.5 h
How it was run: (§1)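 LCC6 or LCC6MDR cells (1 × 10⁶) incubated with 20 μM DOX plus 2 μM modulator, 150 min at 37 °C; 0.2% DMSO as negative control; cells washed in cold PBS, lysed in 0.75 M HCl/0.2% Triton X-100 in isopropanol; supernatant DOX fluorescence read by spectrofluorometry.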

Homo sapiens [8] = species: Homo sapiens; assay: Modulation of P-gp (unknown origin) transfected in human MDA435/LCC6MDR cells assessed as restoration of intracellular doxorubicin accumulation at 3 uM after 150 mins by spectrofluorometric analysis relative to parental cells; type: cell-based
How it was run: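 LCC6MDR cells with 20 μM DOX and modulator at 0, 0.05, 0.1, 0.5, 1, 3 or 8 μM; cells lysed and intracellular DOX measured by spectrofluorometry. N = 2–5 independent experiments, mean ± SEM.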

LCC-6 [9] = assay: Effect on doxorubicin efflux in human LCC-6 cells measured at 1.5 uM after 30 to 150 mins by spectrofluorometry relative to control; type: functional, cell-based
How it was run: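 Efflux: LCC6 or LCC6MDR cells preloaded with 20 μM DOX 1 h at 37 °C, washed in PBS, resuspended in DMEM ± 1.5 μM modulator; samples at 0, 30, 60, 90, 120, 150 min chilled on ice; intracellular DOX by spectrofluorometry. DMSO control; N = 3–4, mean ± SEM.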

LCC6MDR (human) = assay: Inhibition of P-gp-mediated doxorubicin efflux in human LCC6MDR cells measured at 1.5 uM after 30 to 150 mins by spectrofluorometry relative to control
[10] = molecular target: T1, ATP-dependent translocase ABCB1; assay: Modulation of P-gp (unknown origin) transfected in human MDA435/LCC6MDR cells assessed as reversible of paclitaxel resistance measured as IC50 for paclitaxel at 10 uM after 5 days by CellTiter 96 Aqueous assay relative to PTX alone treated cell; type: cell-based; settings: 120 h
How it was run: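 They were held 5 days at 37 °C and viability read by CellTiter 96 AQueous (MTS). […] RF = IC50 of PTX without modulator / IC50 with modulator.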

[11] = Drug uptake in human LCC-6 cells at 20 uM after 150 mins by spectrofluorometry relative to P-gp expressing cells; type: ADME, cell-based; settings: lcc-6, 2.5 h
How it was run: (§2)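 LCC6 or LCC6MDR cells (3 × 10⁶) incubated with 20 or 200 μM compound or DOX, 37 °C, 150 min. Compound: pellet extracted with methanol, supernatant by reversed-phase C18 HPLC, methanol eluent, 1 mL/min, UV detection at 308 or 270 nm. DOX: lysis buffer, fluorescence by spectrofluorometer. N = 2–3, mean ± SEM.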

[12] = Modulation of P-gp (unknown origin) transfected in human MDA435/LCC6MDR cells assessed as reversible of paclitaxel resistance measured as IC50 for paclitaxel at 1 uM after 5 days by CellTiter 96 Aqueous assay
[13] = Drug uptake in human LCC-6 cells at 20 uM after 150 mins by spectrofluorometry; type: ADME, cell-based; settings: lcc-6, 2.5 h; how it was run: as §2
[14] = P-gp (unknown origin)- mediated durg uptake in human MDA435/LCC6MDR cells at 20 uM after 150 mins by spectrofluorometry relative to control; type: ADME, cell-based; settings: 2.5 h; how it was run: as §2
[15] = Drug uptake in human LCC-6 cells at 200 uM after 150 mins by spectrofluorometry; type: ADME, cell-based; settings: lcc-6, 2.5 h; how it was run: as §2
[16] = P-gp (unknown origin)- mediated durg uptake in human MDA435/LCC6MDR cells at 200 uM after 150 mins by spectrofluorometry relative to control; type: ADME, cell-based; settings: 2.5 h, in the assay text read “by HPLC” for “by spectrofluorometry”; how it was run: as §2
Homo sapiens [17] = species: Homo sapiens; assay: Modulation of P-gp (unknown origin) transfected in human MDA435/LCC6MDR cells assessed as restoration of intracellular doxorubicin accumulation after 150 mins by spectrofluorometric analysis relative to parental cells; type: cell-based; how it was run: as §1
LCC-6 [18] = assay: Effect on doxorubicin influx in human LCC-6 cells measured at 1.5 uM after 30 to 150 mins by spectrofluorometry relative to control; type: functional, cell-based

Row | SMILES | IC50 [1] | IC50 [2] | IC50 (L929) | Ratio [3] | Ratio IC50/EC50 [4] | Ratio [5] | Ratio [6] | IC50 [12] | also measured
1 | COc1cc(OC)c2c(c1)O[C@H](c1cc(OC)c(OC)c(OC)c1)[C@H](OC(=O)c1ccc(F)c(NC(=O)c3cc(OC)c(OC)c(OC)c3)c1)C2 | > 100 µM | > 100 µM | > 100 µM | 43.8 | >467 | 0.9 | 2.3 | – | fold change (FC) [7]: 2.7; Activity (Homo sapiens [8]): Active; Activity (LCC-6 [9]): inactive; inhibition (LCC6MDR (human)): Active
2 | O=C(O[C@@H]1Cc2c(O)cc(O)cc2O[C@@H]1c1cc(O)c(O)c(O)c1)c1cc(O)c(O)c(O)c1 [EPIGALOCATECHIN GALLATE] | 69.1 µM | 56 µM | 82.3 µM | 1.2 | – | – | – | – | Ratio [10]: 1.2
3 | COc1cccc2c1C(=O)c1c(O)c3c(c(O)c1C2=O)C[C@@](O)(C(=O)CO)C[C@@H]3O[C@H]1C[C@H](N)[C@H](O)[C@H](C)O1 [DOXORUBICIN] | – | – | – | – | – | – | – | – | Drug uptake [11]: Active
4 | COc1cc(OC)c2c(c1)O[C@H](c1cc(OC)c(OC)c(OC)c1)[C@@H](OC(=O)c1ccc(F)c(NC(=O)c3ccc(OC)c(OC)c3)c1)C2 | > 100 µM | > 100 µM | > 100 µM | 31.4 | >585 | 2.6 | 10.4 | 0.0046 µM | –
5 | COc1cc(OC)c2c(c1)O[C@H](c1cc(OC)c(OC)c(OC)c1)[C@@H](OC(=O)c1ccc(F)c(NC(=O)c3cc(OC)c(OC)c(OC)c3)c1)C2 | > 100 µM | > 100 µM | > 100 µM | 53.6 | >714 | 2.6 | 12.3 | 0.0027 µM | Drug uptake [13]: Active; Drug uptake [14]: Not Active; Drug uptake [15]: Active; Drug uptake [16]: Not Active
6 | COc1ccc(CCN(C)CCCC(C#N)(c2ccc(OC)c(OC)c2)C(C)C)cc1OC (configuration not stated) | – | – | – | – | – | – | – | – | Activity (Homo sapiens [17]): Dose-dependent effect; Activity (Homo sapiens [8]): Active
7 | COc1cc(OC)c2c(c1)O[C@H](c1cc(OC)c(OC)c(OC)c1)[C@@H](OC(=O)/C=C/c1ccc(OC)c(OC)c1)C2 | > 100 µM | > 100 µM | > 100 µM | 12.3 | – | – | – | 0.0118 µM | –
8 | COc1cc(OC)c2c(c1)O[C@H](c1cc(OC)c(OC)c(OC)c1)[C@H](OC(=O)c1ccc(F)c(NC(=O)c3ccc(OC)c(OC)c3)c1)C2 | > 100 µM | > 100 µM | > 100 µM | 48.2 | >698 | 0.8 | 2.7 | – | fold change (FC) [7]: 2.5; Activity (Homo sapiens [17]): Dose-dependent effect
9 | COc1cc(OC)c2c(c1)O[C@H](c1cc(OC)c(OC)c(OC)c1)[C@H](OC(=O)c1cc(OC)c(OC)c(OC)c1)C2 | > 100 µM | > 100 µM | > 100 µM | 6.9 | – | – | – | 0.021 µM | –
10 | COc1cc(OC)c2c(c1)O[C@H](c1cc(OC)c(OC)c(OC)c1)[C@@H](OC(=O)c1ccc(F)c(NC(=O)/C=C/c3cc(OC)c(OC)c(OC)c3)c1)C2 | > 100 µM | > 100 µM | > 100 µM | 34.4 | >444 | – | – | 0.0042 µM | –
11 | COc1cc(OC)c2c(c1)O[C@H](c1cc(OC)c(OC)c(OC)c1)[C@H](OC(=O)/C=C/c1cc(OC)c(OC)c(OC)c1)C2 | > 100 µM | > 100 µM | > 100 µM | – | – | – | – | – | fold change (FC) [7]: 2.7; Activity (Homo sapiens [17]): Dose-dependent effect; Activity (Homo sapiens [8]): Active; Activity (LCC-6 [9]): inactive; Activity (LCC-6 [18]): inactive; Drug uptake [13]: Active; Drug uptake [14]: Not Active; Drug uptake [15]: Active; Drug uptake [16]: Not Active; inhibition (LCC6MDR (human)): Active
12 | COc1cc(OC)c2c(c1)O[C@H](c1cc(OC)c(OC)c(OC)c1)[C@H](OC(=O)/C=C/c1ccc(OC)c(OC)c1)C2 | > 100 µM | > 100 µM | > 100 µM | 16.6 | >638 | – | – | – | –
13 | COc1cc(OC)c2c(c1)O[C@H](c1cc(OC)c(OC)c(OC)c1)[C@@H](OC(=O)c1ccc(F)c(NC(=O)/C=C/c3ccc(OC)c(OC)c3)c1)C2 | > 100 µM | > 100 µM | > 100 µM | 21.9 | >357 | – | – | – | –
